High-throughput results from PubChem BioAssay.
Sampled rows, rich in hits. Any-hit rate of the full collection: about 12%.
CHOP inhibitor: inhibitors of CHOP promoter induction, primary screen, cell-based, unfolded protein response, luciferase reporter; CHO-K1 CHOP-promoter luciferase, tunicamycin-induced, 15-18 h; AID 2732, 2010; 220,000 compounds, 3.8% hits; inhibition, % at 10 µM;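 active = compounds that reduced the stress-induced luciferase reporter signal by more than about 70% of percent inhibition, limit read from the data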;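 also: 0% = tunicamycin plus vehicle and 100% = wells without tunicamycin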
Lmaj promast: Leishmania major promastigote growth inhibition, primary screen | Leishmania major promastigotes, resazurin fluorescence viability | 200,000 compounds, 9% hits | inhibition, % at 10 µM;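 also: promastigotes grown with compound for 44 hours at 28 °C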
PKD1 kinase inh: inhibitors of human PKD1 kinase, biochemical, fluorescence polarization; Serine/threonine-protein kinase D1 (Homo sapiens), Q15139; PKD1 kinase fluorescence polarization assay; inhibition, % (no concentration beside the values); 200,000 compounds, 0.056% hits; AID 797, 2007
Rad51 HR inh: human RAD51 strand exchange inhibitors, primary screen, biochemical, fluorescence. DNA repair protein RAD51 homolog 1 (Homo sapiens), Q06609. hRad51 DNA strand exchange, fluorescence dequenching. inhibition, % at 10 µM. 200,000 compounds, 0.085% hits;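 active = inhibition above 40% at the single screening dose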;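 also: 0% = DMSO control wells and 100% = blanks with heterologous ssDNA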
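material = hRad51 filaments on single-stranded DNA | reagent = Donor/quencher-labelled 47-bp dsDNA substrate | compound = 10 µM final, single point | schedule = strand-exchange reaction 15 min at room temperature | measured by = fluorescein emission 520 nm, excitation 485 nm | read-out basis = % inhibition versus plate control and blank means | benchmarks = plate controls and plate blanks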
Arbovirus anti: antivirals against arbovirus infection, primary screen, cell-based, full library, 10K replicate subset; arbovirus infection cell-based antiviral screen; inhibition, % at 10 µM; 200,000 compounds, 0.37% hits; in the data active = inhibition above about 30%
Wee1 degr inh: Wee1 degradation inhibitors, primary screen, cell-based, HeLa, Wee1K328M-luciferase, luminescence. HeLa Luc-Wee1K328M stability; 100% = proteasome inhibitor MG132 effect. reporter increase, % at 5 µM. Wee1-like protein kinase (Homo sapiens), P30291. AID 1321, 2008. 220,000 compounds, 1.2% hits;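 active = activation above the mean of all tested compounds plus 3 SD, set per screening run, cut at about 8.8% in these data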;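 also: cells exposed to compound for 20 h before luminescence read; 0% = DMSO alone and 100% = MG132 at 30 µM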
Target sequence (P30291 whole entry K328M): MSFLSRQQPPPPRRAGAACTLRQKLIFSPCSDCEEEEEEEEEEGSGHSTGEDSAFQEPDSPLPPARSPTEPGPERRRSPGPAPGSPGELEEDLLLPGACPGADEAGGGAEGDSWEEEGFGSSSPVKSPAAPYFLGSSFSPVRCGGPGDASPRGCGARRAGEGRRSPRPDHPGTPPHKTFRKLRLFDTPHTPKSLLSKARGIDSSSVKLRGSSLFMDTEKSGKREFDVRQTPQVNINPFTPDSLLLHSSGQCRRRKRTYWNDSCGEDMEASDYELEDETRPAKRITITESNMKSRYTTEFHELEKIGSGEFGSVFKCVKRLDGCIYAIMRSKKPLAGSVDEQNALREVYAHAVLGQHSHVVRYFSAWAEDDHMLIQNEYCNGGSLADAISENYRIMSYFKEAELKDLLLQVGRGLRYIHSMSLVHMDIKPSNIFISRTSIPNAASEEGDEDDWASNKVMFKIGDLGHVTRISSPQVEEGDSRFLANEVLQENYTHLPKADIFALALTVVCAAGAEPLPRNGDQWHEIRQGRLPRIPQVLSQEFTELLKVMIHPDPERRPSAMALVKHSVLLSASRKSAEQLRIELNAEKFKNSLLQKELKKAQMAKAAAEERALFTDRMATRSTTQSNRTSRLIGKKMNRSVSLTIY
CHOP confirm: retest of CHOP induction inhibitors, confirmation, cell-based | inhibition, % at 10 µM | 2,100 compounds, 45% hits | CHO-CHOP promoter luciferase reporter, tunicamycin-induced, luminescence | AID 504437, 2011 | shares compounds with CHOP inhibitor;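 active = mean of three repeat readings of reporter signal inhibition above a set limit, cut at about 70% in these data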;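 also: 0% = tunicamycin plus vehicle and 100% = wells lacking tunicamycin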
An asterisk follows results filed as active; i = inactive; · = no result shown. Rule as the data show it, unless noted: active = inhibition above about 50%; inactive = the rest.

SMILES | CHOP inhibitor | Lmaj promast | PKD1 kinase inh | Rad51 HR inh | Arbovirus anti | Wee1 degr inh | CHOP confirm
CN(C)c1nc(SCCOC(=O)Nc2ccccc2)nc(N(C)C)n1 | 37.6 | 40.6 | -6.8 | -30.7 | -8.4 | -2.1 | ·
CC(=O)Oc1cccc(/C=c2\sc3nc(-c4ccco4)nn3c2=O)c1 | 106.5* | -4.1 | -4.9 | -8.6 | 5.7 | -0.6 | 26.7
CC(C)NC(=O)CSc1nc2ccccc2n1-c1ccccc1 | 13.4 | 3.0 | -12.3 | 0.3 | -7.4 | -2.2 | ·
COc1ccc(C(=O)On2c(-c3ccc(Br)cc3)nc3ccccc3c2=O)cc1 | 105.5* | -7.7 | 16.7 | -2.3 | -6.8 | 0.8 | 68.7
Cc1nc(N2CCC(C(N)=O)CC2)c2nnn(Cc3ccccc3)c2n1 | -16.4 | 5.1 | 14.4 | -3.3 | 0.4 | -2.8 | ·
O=C1C=C(NCc2ccccc2)CCC1 | -0.8 | -6.1 | -3.5 | 1.2 | 5.5 | 0.8 | ·
Cc1ccc(S(=O)(=O)N(C)C)cc1NC(=O)c1c(-c2c(F)cccc2Cl)noc1C | 62.1 | · | · | -3.2 | · | 1.5 | ·
N#C/C(=C\c1ccc(OC(=O)c2ccc(Cl)s2)cc1)c1nc2ccccc2[nH]1 | 107.3* | 6.7 | -5.1 | 9.4 | -2.9 | 3.5 | 33.6
Clc1cccc2c1CCN(Cc1nc(-c3cnccn3)no1)C2 | 5.7 | 12.3 | 3.0 | -14.8 | -21.9 | 1.1 | ·
Cc1ccc2nc(NC(=O)CN(C)S(=O)(=O)c3ccc(Br)s3)sc2c1 | 102.0* | 98.5* | 4.9 | -2.4 | 15.0 | 3.0 | 24.0
O=C(NC(=S)Nc1ccc2oc(=O)ccc2c1)c1cc2ccccc2o1 | -18.1 | · | · | 17.2 | · | -3.0 | ·
CC(C)(NO)/C(=N/O)c1ccc(Br)cc1 | 108.3* | 3.8 | -2.0 | -3.1 | -1.5 | -0.5 | 9.0
Cc1ccc(CNC(=O)c2ccc3c(=O)c(O)c(-c4ccc(C)cc4)[nH]c3c2)cc1 | 103.0* | · | · | 2.7 | · | · | 59.8
C/C(CCc1oc2ccc(Br)cc2c1-c1ccc(C)o1)=N/O | 97.3* | -2.7 | 12.4 | · | -1.2 | -1.3 | 38.6
CC(C)=CCc1c(O)cc2oc3c(CC=C(C)C)c(O)c(O)c(CC=C(C)C)c3c(=O)c2c1O | 97.1* | · | · | 2.8 | · | · | 120.0*
CCOc1cccc(OCCCOc2ccccc2)c1 | 64.4 | -3.7 | -7.2 | 3.5 | -1.0 | -0.4 | ·
Cc1ccc(NC(=O)C2=C(c3ccccc3)S(=O)(=O)CCS2(=O)=O)cc1 | 109.4* | -2.1 | -3.9 | 9.4 | -30.9 | 0.6 | 69.0
COc1ccc(OC)c(N=c2oc3c(OC)cccc3cc2C(=O)NCc2ccco2)c1 | · | · | · | -4.5 | · | · | ·
CC1(C)CC(=O)C2=C(C1)OC1=C(C(=O)CC(C)(C)C1)C2c1ccc(O)cc1O | · | 75.8* | -3.2 | -10.1 | -22.3 | -0.8 | -85.5
Cc1nc(-c2ccccc2)cc(=O)[nH]1 | -3.0 | 1.9 | -1.5 | -13.4 | 3.3 | -1.9 | ·
CCOC(=O)c1c(NC(=O)CSc2nnnn2C)sc(C)c1C | 9.4 | 6.1 | 6.6 | 2.5 | -3.0 | -1.2 | ·
O=C1CC(c2ccccc2)CC(O)=C1C=Nc1cccc(Cl)c1 (stereo unspecified) | 101.9* | 40.2 | -0.1 | 1.2 | 1.3 | 9.6* | 75.6*
Cc1ccc(C)c(N2CCN(C(=O)c3cc(S(=O)(=O)N4CCOCC4)ccc3F)CC2)c1 | 38.6 | -2.6 | -0.3 | -6.2 | 13.2 | -0.3 | ·
Cc1ccc(CC2C(=O)N(c3nc(C)cc(C)n3)C(=O)C2C)cc1 (stereo unspecified) | -4.1 | -5.9 | -2.9 | -5.3 | 8.8 | -3.0 | ·
O=C(NCc1ccc(Cl)cc1)C1CCN(S(=O)(=O)c2ccc(F)cc2)CC1 | -1.5 | -2.8 | -3.1 | 0.7 | 2.6 | -0.3 | ·
SMILES | CHOP inhibitor | Lmaj promast | PKD1 kinase inh | Rad51 HR inh | Arbovirus anti | Wee1 degr inh | CHOP confirm
O=S(=O)(Nc1ccccc1O)c1ccc(Cl)nc1 | 20.4 | · | · | · | · | 3.1 | ·
CC(C)(C)C(=O)Nc1ccc(-c2nc3ccccc3c(=O)o2)cc1 | 105.3* | -7.2 | -7.5 | 3.7 | 12.3 | 3.6 | 90.2*
Cc1onc(-c2ccccc2)c1C(=O)NNC(=S)NC(=O)c1ccc(Br)cc1 | 60.7 | -6.9 | -8.2 | 1.2 | -20.4 | -2.6 | ·
CC(=O)Oc1oc(-c2ccccc2)nc1/C=N/c1ccccn1 | 100.6* | -1.3 | -0.5 | -5.8 | 0.7 | 0.6 | -42.0
CC1(C)C(C=C(Cl)Cl)C1C(=O)Nc1ccc([N+](=O)[O-])cc1 (stereo unspecified) | 104.3* | 87.8* | -9.8 | -1.8 | -35.2 | 0.8 | 58.4
CC1(C)CNC(=O)c2sc(NC(=O)c3ccccc3Cl)nc2C1 | -12.3 | -5.0 | 7.0 | 24.6 | -6.9 | -0.3 | ·
CCOC(=O)C(=CNc1ccc2c(c1)c1ccccc1n2CC)C(=O)OCC | 7.4 | · | · | 8.8 | · | 4.3 | ·
CC(=O)Nc1ccc(NC2=C/C(=N/S(=O)(=O)c3cccs3)c3ccccc3C2=O)cc1 | 107.3* | 99.8* | -6.3 | -2.8 | -34.5 | -1.5 | -41.7
CCc1ccc(C(=O)COC(=O)c2ccc(Cl)nc2)cc1 | 15.5 | -2.4 | -3.8 | 10.0 | 6.1 | -1.0 | ·
Cn1c(=O)c(C(=O)Nc2ncccc2O)c(O)c2ccccc21 | 109.9* | -3.6 | -11.9 | -2.5 | 4.9 | -1.8 | 84.3*
Nc1ccc2oc(-c3cc(Br)ccc3Cl)nc2c1 | 96.9* | 6.3 | 3.1 | 0.9 | -11.7 | -1.8 | 73.6*
CCc1ccc(NC(=O)Cn2ncc3c4ccccc4n(C)c3c2=O)cc1 | 9.8 | · | · | 15.4 | · | -1.0 | ·
O=C1CC(c2ccccc2Cl)CC(O)=C1C=Nc1ccccc1 (stereo unspecified) | 102.7* | -6.1 | -17.1 | -0.4 | 15.4 | -0.9 | 103.8*
CCN1C/C(=C/c2ccc(OC)c(O)c2)C(=O)/C(=C/c2ccc(OC)c(O)c2)C1 | 99.9* | 100.4* | -1.7 | -1.1 | -30.1 | -0.4 | 96.8*
Cc1ccc(Nc2nc(N)c([N+](=O)[O-])c(N3CCC(C)CC3)n2)cc1C | 101.3* | 22.5 | 6.7 | 8.9 | -35.6 | -2.9 | 102.1*
CC(C)(C)c1ccc(-c2noc(-c3ccc4c(c3)CCO4)n2)cc1 | -3.4 | · | · | 20.1 | · | 3.8 | ·
CONC(=O)C1CCN(C(=O)OCc2ccccc2)CC1 | 17.9 | -0.2 | -3.4 | -0.9 | 0.2 | 1.1 | ·
C/C(=N\NC(=O)c1nn(C)c(C)c1Br)c1ccc(NC(=O)c2ccoc2C)cc1 | 100.2* | -5.5 | 7.7 | · | -4.7 | 1.0 | 114.7*
CC1CCc2c(sc3ncn(CC(=O)N=Nc4c(O)[nH]c5ccccc45)c(=O)c23)C1 (stereo unspecified) | 104.6* | · | · | -3.1 | · | 0.2 | 113.0*
CCCOc1c(Cl)cc(/C=N/O)cc1OCC | 101.8* | 5.9 | -2.8 | 5.6 | 3.8 | -0.9 | -20.7
